Test results: article PMC10233671 (ACS Omega, 2023)
Converted amounts (≈) assume the structure as drawn.

What was measured:
[1] = target: T1, mitochondrial CIII2 (cytochrome bc1) (Candida albicans, UniProt P0C8L0); experiment: C. albicans complex III activity assay; type: biochemical; details: 10 and 1 μM
T1 sequence (P0C8L0 1-387): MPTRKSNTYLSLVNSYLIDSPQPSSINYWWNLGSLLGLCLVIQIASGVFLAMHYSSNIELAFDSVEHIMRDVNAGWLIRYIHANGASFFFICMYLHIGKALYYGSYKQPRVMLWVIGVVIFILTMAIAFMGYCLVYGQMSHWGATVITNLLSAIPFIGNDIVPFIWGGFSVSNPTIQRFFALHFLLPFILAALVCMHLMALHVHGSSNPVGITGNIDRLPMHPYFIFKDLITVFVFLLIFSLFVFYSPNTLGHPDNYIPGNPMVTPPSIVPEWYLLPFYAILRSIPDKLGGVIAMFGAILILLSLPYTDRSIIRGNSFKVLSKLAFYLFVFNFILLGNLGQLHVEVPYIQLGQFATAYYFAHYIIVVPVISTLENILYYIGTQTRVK

Msmeg CIII2CIV2 = Msmeg CIII2CIV2 (Mycolicibacterium smegmatis, UniProt A0R052+I7GD61); experiment: Oxygen consumption assay with purified CIII2CIV2; type: biochemical, Mycobacterium smegmatis
mitochondrial complex I = mitochondrial complex I (Bos taurus, UniProt P03887+P17694+P42026); experiment: Bos taurus complex I activity assay; type: biochemical; details: 10 μM, SMPs
Chain of mitochondrial complex I (P03887 whole entry): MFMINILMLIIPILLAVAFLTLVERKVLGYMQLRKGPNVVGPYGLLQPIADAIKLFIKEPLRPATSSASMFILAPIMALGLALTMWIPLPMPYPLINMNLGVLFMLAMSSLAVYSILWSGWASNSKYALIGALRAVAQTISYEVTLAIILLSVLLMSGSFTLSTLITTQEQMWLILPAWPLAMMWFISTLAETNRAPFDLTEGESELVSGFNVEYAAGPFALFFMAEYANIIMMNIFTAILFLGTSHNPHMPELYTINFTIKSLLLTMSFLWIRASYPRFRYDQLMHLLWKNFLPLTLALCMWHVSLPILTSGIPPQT
Chain of mitochondrial complex I (P42026 38-216): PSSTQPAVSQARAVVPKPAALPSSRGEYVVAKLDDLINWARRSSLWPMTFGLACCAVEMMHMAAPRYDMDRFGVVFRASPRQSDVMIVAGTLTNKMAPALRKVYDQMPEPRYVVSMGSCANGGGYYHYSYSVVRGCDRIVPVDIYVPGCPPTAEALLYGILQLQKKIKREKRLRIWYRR
Chain of mitochondrial complex I (P17694 34-463): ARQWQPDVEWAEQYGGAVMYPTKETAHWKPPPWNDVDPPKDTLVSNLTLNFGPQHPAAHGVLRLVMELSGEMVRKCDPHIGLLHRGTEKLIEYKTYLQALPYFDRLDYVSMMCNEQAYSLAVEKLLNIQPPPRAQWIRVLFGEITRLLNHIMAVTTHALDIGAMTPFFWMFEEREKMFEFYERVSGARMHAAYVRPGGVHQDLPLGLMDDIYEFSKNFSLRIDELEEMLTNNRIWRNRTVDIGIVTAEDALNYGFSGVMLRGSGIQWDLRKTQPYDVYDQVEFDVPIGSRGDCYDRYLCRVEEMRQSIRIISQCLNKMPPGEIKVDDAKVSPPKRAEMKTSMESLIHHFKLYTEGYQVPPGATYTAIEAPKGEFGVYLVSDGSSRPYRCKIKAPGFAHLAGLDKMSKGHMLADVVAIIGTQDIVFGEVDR
Procedure, shortened: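 Complex I from bovine heart sub-mitochondrial particles, prepared at 4 °C from isolated mitochondria and cleared at 16,000g. In a 96-well plate, SMPs were mixed with 10 μM test compound or positive control (rotenone, antimycin A or KCN). The reaction was started by injecting 200 μM NADH. NADH oxidation was followed at 340 nm for 8 min.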

Mtb H37Rv = details: reported value; cited from earlier work
[2] = cited from earlier work
[3] = system: viable mycobacteria in the sputum; details: phase 2a multiple-dose trial; cited from earlier work
[4] = target: bovine mitochondrial cytochrome bc1 (complex III) (Bos taurus, UniProt P00157); experiment: Oxygen consumption assay with bovine heart sub-mitochondrial particles; type: biochemical

## CCc1nc2ccc(Cl)cn2c1C(=O)NCc1ccc(N2CCC(c3ccc(OC(F)(F)F)cc3)CC2)cc1 [Compound Q203]
[1]
  inhibition of purified C. albicans CIII2: No inhibition was observed
Msmeg CIII2CIV2
  IC50: 99 ± 32 nM
Mitochondrial complex I
  inhibition of / binding to mitochondrial complex I: do not inhibit
Mtb H37Rv
  MIC50: 2.7 nM (≈ 1.5 ng/mL)
[2]
  half-life: 13.38 ± 9.4704 days
[3]
  early bactericidal activity: dose-dependent reduction in the load of viable mycobacteria in the sputum
[4]
  activity against bovine mitochondrial cytochrome bc1: did not show activity
[4]; 1 μM
  inhibition in SMPs: no inhibition was detected
[4]; 10 μM
  inhibition in SMPs: some inhibition
[4]; read-out: inhibition of complex III in SMPs
  inhibition at 10 µM: 80%
